Data reported in ChEMBL document CHEMBL4513216, “Probing the Open Global Health Chemical Diversity Library for Multistage-Active Starting Points for Next-Generation Antimalarials” (ACS Infect Dis, 2020).

Assay: Toxicity liver stage against HepG2, at 10uM
Type: cell-based
Parameters: test concentration 10 uM, cell line HepG2-A16-CD81EGFP
Conditions: human, HepG2-A16-CD81EGFP cells; read-out: INHIBITION
In short: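 Uninfected HepG2-A16-CD81EGFP cells, 3 × 10^3 per well, 1536-well, plated on prespotted compound at 10 μM final, parasite-free screening media added to match infected plates; puromycin 10 μM positive, DMSO 0.5% negative; run in parallel with 48 h PbLuc assay at 37 °C, 5% CO2; viability by CellTiter-Glo luminescence, normalized to controls.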

Row | SMILES | cytotoxicity at 10 µM [%]
1 | CCOC(=O)CNC(=O)NCc1cccn1Cc1ccccc1C | 4.9
2 | CCc1nnc(NC(=O)c2c3c(nn2C2CCS(=O)(=O)C2)CCC3)s1 (stereo unspecified) | -4.28
3 | CCOc1ncc(NC(=O)c2ccccn2)c(OCC)n1 | -0.191
4 | CC(=O)N1CCC2(CCN(CC(C)C)C2)C1 (stereo unspecified) | 5.41
5 | CC(=O)N1[C@H](Cn2cncn2)C[C@@H]2CN(C(=O)c3ccoc3)CC[C@@H]21 | -3.42
6 | Cn1cc(-c2ncnc3c2CCN(C(=O)c2cnccn2)CC3)cn1 | 6.93
7 | CN(C)c1ncc(-c2cc(C(=O)NC(C)(C)CO)n(CC3CC3)c2)cn1 | -13.4
8 | CC(C)Nc1ncnc2c1CCN(Cc1ccoc1)CC2 | 5.65
9 | Cn1cccc1C(=O)NCc1cnc2n1CCN(c1ccccn1)C2 | -2.74
10 | COC[C@@]12CCO[C@@H]1CCN(C(=O)Cc1cccc(F)c1)C2 | -8.95
11 | COc1nn(C)c2c1CCCN(C(=O)c1cccs1)C2 | 8.36
12 | O=C(c1cnccn1)N1CCN(CC2CC2)c2ncccc2C1 | -3.99
13 | Cc1nc(N2CCCC2)nc2c1CCN(C(=O)C1CCC1)CC2 | 3.39
14 | CCN(CC)C(=O)Cn1c(-c2ccc(Cl)cc2)nc(C)c(CCO)c1=O | 2.62
15 | COc1cccc2c1ccn2CCC(=O)NCCCC(=O)O | 9.64
16 | Cn1nc(CNC(=O)NCc2ccc(Cl)cc2)c2c1CCOC2 | 2.81
17 | CCn1ccc(NC(=O)CCn2nc(C)c3ccccc32)n1 | 4.51
18 | Cc1c(C(=O)N(C)CC(F)(F)F)nnn1-c1ccc(F)cc1 | 7.92
19 | Cc1ccccc1-c1cc(CC2(C(=O)O)CCOCC2)on1 | -14.1
20 | Cn1ccnc(Nc2ccc3c(c2)CCN3C(=O)c2ccoc2)c1=O | -65.2
21 | Cc1ccc(C2CCCCCN2C(=O)Nc2cn[nH]c2)o1 (stereo unspecified) | 5.16
22 | Cc1c(C(=O)NCC(F)(F)F)nnn1-c1ccccc1Cl | 2.37
23 | CCC(C(=O)NCCc1ccn(-c2ccccc2)n1)N1CCCC1=O (stereo unspecified) | 6.18

Row | SMILES | cytotoxicity at 10 µM [%]
24 | CCN(CCNS(=O)(=O)C1CCOCC1)C(=O)OC(C)(C)C | -1.8
25 | CCOc1ccc(NC(=O)c2ccc(C#N)cc2C)cc1CO | -4.12
26 | Cc1ncc(C(=O)NCCNc2ccncc2)s1 | 1.72
27 | CC(=O)N1CCC(NC(=O)c2cc(S(N)(=O)=O)ccc2C)CC1 | 11.7
28 | CNS(=O)(=O)CC1CCCN1c1ccc(Cl)cn1 (stereo unspecified) | 7.6
29 | CC(=O)N1CCN(C(=O)c2sccc2Br)CC1 | 6.83
30 | CC(C)c1nc2cc(NC(=O)Cn3ccccc3=O)ccc2o1 | -17.8
31 | O=C1CCC(=O)N1Cc1ccc(C(=O)N2CCCC2c2cccs2)cc1 (stereo unspecified) | 2.8
32 | Cc1ccnc(NCc2cccc(OCCN3CCOCC3)c2)n1 | 2.5
33 | COC(=O)C1CN(CC(=O)Nc2ccccc2Cl)c2ccccc21 (stereo unspecified) | 14.3
34 | CCCn1nc2c(cc1=O)CN(Cc1ncc(C(C)(C)C)o1)CC2 | -7.17
35 | Cn1cnc(-c2ccc(F)cc2)c1NC(=O)CCNC(=O)C(C)(C)C | 3.84
36 | COc1ccc(C2CCCN2C(=O)NCCNc2ccccn2)cc1 (stereo unspecified) | 6.64
37 | OC(CN(Cc1ccccc1)Cc1ccon1)c1ccco1 (stereo unspecified) | 4.42
38 | CCS(=O)(=O)N1CCC(OCCCc2ccccc2)C1 (stereo unspecified) | 8.59
39 | CC(C)C(C)(C#N)NC(=O)Cn1nnc(-c2cc3ccccc3o2)n1 (stereo unspecified) | 5.76
40 | CN(C)C(=O)CNC(CC(F)(F)F)c1ccc(F)cc1 (stereo unspecified) | -3.08
41 | CC(C)N(Cc1cccnc1)C(=O)CNc1ccc(C#N)cc1 | 1.44
42 | CCn1c(CN2CCCC(Cn3cncn3)C2)nc2c(F)cccc21 (stereo unspecified) | 6.49
43 | c1cnc(N2CCN(Cc3nnnn3C3CC3)CC2)nc1 | 9.29
44 | Cc1csc(N2CCCN(C(=O)CCN3CCCC3=O)CC2)n1 | 24.3
45 | Cc1ncsc1C(=O)NCCCN1CCCCCC1=O | -3.51
46 | Cc1noc(COCC(=O)Nc2cc(C)c(Br)cn2)n1 | 5.5

Row | SMILES | cytotoxicity at 10 µM [%]
47 | O=C(c1cc(Cl)c2c(c1)OCO2)N1CCN(c2ccccn2)CC1 | -2.67
48 | Cc1ccc(F)c(C(=O)N2CCN(S(C)(=O)=O)[C@@H](C)C2)c1 | -10.3
49 | CC(C)NC(=O)N1CC[C@@H]2CN(S(C)(=O)=O)CCO[C@@H]2C1 | -102
50 | O=C(c1ccccn1)N1C[C@@H](OCc2cccnc2)[C@H]2OCCC[C@@H]21 | -0.187
51 | CCNc1ncc(C(=O)N2CCOC(CCCC(C)C)C2)cn1 (stereo unspecified) | 10.3
52 | COc1cccc(CN2CCN(c3noc(C(C)C)n3)CC2)c1F | 2.97
53 | CCN1CC(C(=O)N2CCN(c3cnn(C)c(=O)c3)CC2)CCC1=O (stereo unspecified) | 0.508
54 | COCCN1CCC(c2nc3c([nH]2)CC(C)(C)CNC3=O)C1 (stereo unspecified) | -2.18
55 | CCN(Cc1cnn(CC)c1)C(=O)Cn1c(=O)c(C)nc2ccccc21 | 0.791
56 | O=C1CCC2(CCCN(c3ncnc4[nH]cnc34)C2)CN1CCCO (stereo unspecified) | -2.09
57 | O=C(CN1CCNCC1)NCc1ccc2sccc2c1 | 1.16
58 | CC1(C)CN(Cc2nnc(-c3cccnc3)o2)CC[C@]1(C)O | -10.2
59 | COCC(=O)N1C[C@H]2CNC[C@@]2(C(=O)NCc2snnc2C)C1 | 8.27
60 | Cc1nccn1Cc1nnc(C2CCN(c3ccncc3F)CC2)n1C | -9.36
61 | Cn1cc(CN2CCCC(Cn3cc(CCCO)nn3)C2)cn1 (stereo unspecified) | -3.51
62 | CS(=O)(=O)NCCC(=O)N1CCC(Cc2ccc(CO)cc2)C1 (stereo unspecified) | -5.77
63 | O=C1N(CC2CCC2)CCCC12CCN(S(=O)(=O)c1cccnc1)C2 (stereo unspecified) | 9.94
64 | O=C(CN1CCCC1c1nc(-c2ccccc2)no1)N1CCOCC1 (stereo unspecified) | 4.17
65 | Cc1cc(C(=O)N2CCC(CCC(=O)NCCN(C)C)CC2)ccc1O | 5.38
66 | CCCN1CCCC2(CCN(Cc3cncn3C3CCCCC3)C2)C1=O (stereo unspecified) | 5.89
67 | Nc1nc2c(c(NCC(c3cccnc3)N3CCOCC3)n1)CCCC2 (stereo unspecified) | -14.9
68 | CC(C)Cc1cc(C(=O)NCC(O)c2ccc(F)cc2)n(C)n1 (stereo unspecified) | -2.96
69 | CCCn1cnnc1CNC1CSCCSC1 | -7.31

Row | SMILES | cytotoxicity at 10 µM [%]
70 | Cc1noc(CC2CCN(C(=O)C(c3ccccc3C)N(C)C)CC2)n1 (stereo unspecified) | 1.86
71 | Cc1ccsc1CN(Cc1ccccn1)CC(C)C | -13.4
72 | Cc1ccc(CC(=O)Nc2cc(C(C)C)n[nH]2)cn1 | -1.71
73 | COc1c(C)cnc(CN2CCC(N(C)S(C)(=O)=O)CC2)c1C | 0.141
74 | Cc1nnc(NC(=O)NC(C)Cn2cccn2)s1 (stereo unspecified) | 6.62
75 | Cc1oc(-c2ccco2)nc1CNC1CCCN(c2cccnn2)C1 (stereo unspecified) | -2.87
76 | O=C(c1cccc(N2CCCC2=O)c1)N1CCCC(n2cccn2)C1 (stereo unspecified) | -8.22
77 | CC(C)CCN(C)Cc1nc2c(cnn2C)c(=O)[nH]1 | -11.2
78 | c1ncc2c(n1)CN(Cc1nc(-c3ccoc3)no1)CC2 | -10.2
79 | CC(Cn1ccnc1)NC(=O)Cc1ccc2c(c1)OCCO2 (stereo unspecified) | -7.2
80 | Cc1ncc2c(n1)CN(CCCc1ccccc1)CC2 | -34.7
81 | Fc1ccc(-c2nc(CN3CCn4c(nnc4C4CC4)C3)co2)cc1 | -7.72
82 | Cc1oc(C)c(C(=O)N2CCCN(c3nccs3)CC2)c1C | 1.53
83 | Cc1nc(C)n(CC2CN(CCOc3cccc(F)c3)CCO2)n1 (stereo unspecified) | -12.7
84 | CCCc1n[nH]c(C2CN(CCCS(=O)(=O)N(C)C)CCO2)n1 (stereo unspecified) | -11.9
85 | O=C(Cc1csc(-c2ccco2)n1)N1CCN(c2nccs2)CC1 | -9.26
86 | O=C(NCc1cccc(F)c1)NCC(O)c1cccc(F)c1 (stereo unspecified) | -7.58
87 | CCOc1cccc(C(C)NCc2c(C)nn(C)c2N(C)C)c1 (stereo unspecified) | 5.22
88 | Cn1ccc(CN2CCC(CC(=O)N3CCCC3)CC2)cc1=O | -12.6
89 | CC(CNC(=O)Nc1cn[nH]c1)N1CCCC1 (stereo unspecified) | -7.32
90 | Cc1ccsc1C(=O)N1CCCN(Cc2cscn2)CC1 | -12.4
91 | CCn1ncc2c1CCCC2NCc1ccc(C)s1 (stereo unspecified) | -6.73
92 | Cc1nc(CN2CCCN(CC(=O)Nc3ccncc3)CC2)no1 | -7.03

Row | SMILES | cytotoxicity at 10 µM [%]
93 | CC(C)c1[nH]c2ncccc2c1CN1CCOCC1 | 0.752
94 | Cc1ncc(CN2CCOCC2)c2cc(C(=O)c3ccc(Br)cc3)oc12 | 3.54
95 | CC(=O)N1CCC2(CC1)CN(C)CC[C@H]2C(F)(F)F | -153
96 | Cn1cnc(S(=O)(=O)N2CCN(CC3CC3)c3ncccc3C2)c1 | -160
97 | Cc1nc(CN2CCC3(CCN(Cc4cnn(C)c4)CC3)C2=O)cs1 | 2.34
98 | c1csc(CN2C[C@@H]3OCCN(CC4CCCO4)[C@@H]3C2)c1 (stereo partly specified) | -6.31
99 | CN(C)S(=O)(=O)N1CCC[C@]2(C[C@@H](Oc3ccccn3)CO2)C1 | -2.31
100 | c1cncc(OC[C@]23COC[C@H]2CN(Cc2cccs2)C3)c1 | -13
101 | COCCCNC(=O)c1cc(-c2cnc(N(C)C)nc2)cn1CC1CC1 | 2.28
102 | COc1cc(N2CC3(CCN(S(C)(=O)=O)C3)C2)ncn1 | 9.43
103 | COCCCN1CCCC12CCN(c1ncccn1)CC2 | 2.87
104 | CN(C)C(=O)[C@@H]1CC[C@@H]2[C@@H](CCN2Cc2nccs2)O1 | 1.97
105 | CN(C)Cc1nnn2c1CN(Cc1cccnc1)CCC2 | 5.69
106 | O=C(O)c1c(-c2cccnc2)ncc2c1CCN(CC1CCOC1)C2 (stereo unspecified) | -2.55
107 | CCN1CCOCC12CCN(C(=O)C1CCC1)CC2 | -1.39
108 | CCCS(=O)(=O)N1C[C@@H](Oc2ccccn2)[C@H]2OCCC[C@H]21 | 0.516
109 | Cc1noc([C@@H]2C[C@@H]3CCN(c4nnc(C)s4)C[C@H]3O2)n1 | 5.35
110 | CCNc1c(NC(=O)C2CC2)c(=O)oc2ccccc12 | -5.99
111 | CCn1cc2[nH]c(OC)c(CNC(=O)C3CCS(=O)(=O)CC3)cc-2c1=O | 4.93
